Source: ChEMBL document CHEMBL1123779, “Modifications of primaquine as antimalarials. 4. 5-Alkoxy derivatives of primaquine” (J Med Chem, 1987)

What was measured:
Plasmodium cynomolgi [1] = assay: Cures in Plasmodium cynomolgi infected Rhesus monkeys (Macaca mulatta) on 0.316 mg/kg/day after 7 days; cured 0 of 2; assay type: functional
Plasmodium cynomolgi [2] = assay: Cures in Plasmodium cynomolgi infected Rhesus monkeys (Macaca mulatta) on 1 mg/kg/day after 7 days; cured 0 of 2; assay type: functional
Plasmodium cynomolgi [3] = assay: Cures in Plasmodium cynomolgi infected Rhesus monkeys (Macaca mulatta) on 10.0 mg/kg/day after 7 days; cured 2 of 2; assay type: functional
Mus musculus [4] = assay: Suppressive blood schizonticidal antimalarial activity evaluated in the trophozoite-induced Plasmodium berghei infection in mice (Mus musculus) at a dose 640 mg/kg given as no. of cures; assay type: functional
Outline: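 Run at the Rane Laboratory with blood-induced P. berghei infections in mice, five animals per group. A cure is a mouse surviving to 60 days postinfection. Deaths before day 6 are recorded separately as toxic deaths. Activity is scored from the increase in mean survival time over untreated controls, and counts as active when treated MST is more than twice control MST.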

Plasmodium berghei [5] = assay: Blood schizonticidal antimalarial activity in the trophozoite-induced Plasmodium berghei infection in mice (Mus musculus) at 20 mg/kg; assay type: functional; design: unit not given beside the values
Outline: (§1)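 Run at the Rane Laboratory in mice infected with blood-induced P. berghei, five animals per group. Activity is the increase in mean survival time over untreated infected controls. A compound counts as active when treated-group MST is more than twice the control MST. Cures are mice surviving at 60 days postinfection.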

Mus musculus [6] = assay: Suppressive blood schizonticidal antimalarial activity evaluated in the trophozoite-induced Plasmodium berghei infection in mice (Mus musculus) at a dose 320 mg/kg; assay type: functional; outline: as §1
Mus musculus [7] = assay: (§2) Suppressive blood schizonticidal antimalarial activity evaluated in the trophozoite-induced Plasmodium berghei infection in mice (Mus musculus) at a dose 160 mg/kg; assay type: functional; outline: as §1
Mus musculus [8] = assay: Suppressive blood schizonticidal antimalarial activity evaluated in the trophozoite-induced Plasmodium berghei infection in mice (Mus musculus) at a dose 40 mg/kg; assay type: functional; design: unit not given beside the values; outline: as §1
Mus musculus [9] = assay: (§3) Suppressive blood schizonticidal antimalarial activity evaluated in the trophozoite-induced Plasmodium berghei infection in mice (Mus musculus) at a dose 80 mg/kg; assay type: functional; design: unit not given beside the values; outline: as §1
Plasmodium cynomolgi [10] = assay: Cures in Plasmodium cynomolgi infected Rhesus monkeys (Macaca mulatta) on 0.316 mg/kg/day after 7 days; cured 1 of 2; assay type: functional
Plasmodium cynomolgi [11] = assay: Cures in Plasmodium cynomolgi infected Rhesus monkeys (Macaca mulatta) on 1 mg/kg/day after 7 days; cured 1 of 1; assay type: functional
Plasmodium cynomolgi [12] = assay: Cures in Plasmodium cynomolgi infected Rhesus monkeys (Macaca mulatta) on 0.1 mg/kg/day after 7 days (x7); cured 0 of 2; assay type: functional
Mus musculus [13] = assay: (§4) Suppressive blood schizonticidal antimalarial activity evaluated in the trophozoite-induced Plasmodium berghei infection in mice (Mus musculus) at a dose 640 mg/kg given as number of toxic deaths; assay type: ADME, organism-based; design: dose 640 mg/kg; conditions: in vivo
Outline: (§5)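 Rane Laboratory mouse test with blood-induced P. berghei infection, five mice per group. Toxic deaths are deaths occurring before the 6th day postinfection.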

Mus musculus [14] = assay: Suppressive blood schizonticidal antimalarial activity evaluated in the trophozoite-induced Plasmodium berghei infection in mice (Mus musculus) at a dose 160 mg/kg given as no. of toxic deaths; assay type: functional; outline: as §5
Mus musculus [15] = assay: Suppressive blood schizonticidal antimalarial activity evaluated in the trophozoite-induced Plasmodium berghei infection in mice (Mus musculus) at a dose 320 mg/kg given as no. of toxic deaths; assay type: functional; outline: as §5
Mus musculus [16] = assay: Suppressive blood schizonticidal antimalarial activity evaluated in the trophozoite-induced Plasmodium berghei infection in mice (Mus musculus) at a dose 10 mg/kg; assay type: functional; outline: as §1
Plasmodium cynomolgi [17] = assay: Cures in Plasmodium cynomolgi infected Rhesus monkeys (Macaca mulatta) on 0.316 mg/kg/day after 7 days; cures 2 of 2; assay type: functional
Plasmodium cynomolgi [18] = assay: Cures in Plasmodium cynomolgi infected Rhesus monkeys (Macaca mulatta) on 1 mg/kg/day after 7 days; cured 3 of 3; assay type: functional
Plasmodium cynomolgi [19] = assay: Cures in Plasmodium cynomolgi infected Rhesus monkeys (Macaca mulatta) on 10.0 mg/kg/day after 7 days; cured 1 of 1; assay type: functional
Plasmodium berghei [20] = assay: as §4; assay type: toxicity, organism-based; design: dose 640 mg/kg; conditions: in vivo; outline: as §5
Mus musculus [21] = assay: as §3; assay type: ADME, organism-based; design: dose 80 mg/kg; conditions: in vivo; outline: as §1
Mus musculus [22] = assay: as §2; assay type: ADME, organism-based; design: dose 160 mg/kg; conditions: in vivo; outline: as §1

Work on `COc1cc(NC(C)CCCN)c2nccc(C)c2c1` (stereo not given) yielded a Cures/no. of animals (Plasmodium cynomolgi [1]) of 0, a Cures/no. of animals (Plasmodium cynomolgi [2]) of 2 and a Cures/no. of animals (Plasmodium cynomolgi [3]) of 2. For the same compound, the Cures (Mus musculus [4]) was 3, the “Delta MST” value (Plasmodium berghei [5]) was 3.1 and the “Delta MST” value (Mus musculus [6]) was 10. For the same compound, the “Delta MST” value (Mus musculus [7]) was 9, the “Delta MST” value (Mus musculus [8]) was 4.9 and the “Delta MST” value (Mus musculus [9]) was 5.5.

Work on `CCCCCOc1c(OC)cc(NC(C)CCCN)c2ncccc12` (stereo not given) yielded a Cures/no. of animals (Plasmodium cynomolgi [10]) of 1, a Cures/no. of animals (Plasmodium cynomolgi [11]) of 1 and a Cures/no. of animals (Plasmodium cynomolgi [12]) of 0. It also gave a Toxic deaths (Mus musculus [13]) of 2, a Toxic deaths (Mus musculus [14]) of 4 and a Toxic deaths (Mus musculus [15]) of 5. The “Delta MST” value (Plasmodium berghei [5]) was 4.7, the “Delta MST” value (Mus musculus [16]) was 4.3 and the “Delta MST” value (Mus musculus [8]) was 6.1. The “Delta MST” value (Mus musculus [9]) was 4.7.

Work on `CCCOc1c(OC)cc(NC(C)CCCN)c2ncccc12` (stereo not given) yielded a Cures/no. of animals (Plasmodium cynomolgi [17]) of 2, a Cures/no. of animals (Plasmodium cynomolgi [18]) of 3 and a Cures/no. of animals (Plasmodium cynomolgi [19]) of 1. For the same compound, the Cures/no. of animals (Plasmodium cynomolgi [12]) was 0, the Toxic deaths (Mus musculus [15]) was 5 and the Toxic deaths (Plasmodium berghei [20]) was 5. For the same compound, the Toxic deaths (Mus musculus [21]) was 1, the “Delta MST” value (Plasmodium berghei [5]) was 4.5 and the “Delta MST” value (Mus musculus [16]) was 3.7. The “Delta MST” value (Mus musculus [8]) was 8.3 and the Toxic deaths (Mus musculus [22]) was 5.
